Source: ChEMBL document CHEMBL1833812, “Synthesis, biological evaluation, and automated docking of constrained analogues of the opioid peptide H-Dmt-D-Ala-Phe-Gly-NH₂ using the 4- or 5-methyl substituted 4-amino-1,2,4,5-tetrahydro-2-benzazepin-3-one scaffold” (J Med Chem, 2011)

Columns and labels:
Mu-type opioid receptor [1] = biological target: T1, Mu-type opioid receptor (Rattus norvegicus, UniProt P33535); experiment: Displacement of [3H]DAMGO from rat brain Mu-type opioid receptor by liquid scintillation counting
T1 sequence (P33535 whole entry): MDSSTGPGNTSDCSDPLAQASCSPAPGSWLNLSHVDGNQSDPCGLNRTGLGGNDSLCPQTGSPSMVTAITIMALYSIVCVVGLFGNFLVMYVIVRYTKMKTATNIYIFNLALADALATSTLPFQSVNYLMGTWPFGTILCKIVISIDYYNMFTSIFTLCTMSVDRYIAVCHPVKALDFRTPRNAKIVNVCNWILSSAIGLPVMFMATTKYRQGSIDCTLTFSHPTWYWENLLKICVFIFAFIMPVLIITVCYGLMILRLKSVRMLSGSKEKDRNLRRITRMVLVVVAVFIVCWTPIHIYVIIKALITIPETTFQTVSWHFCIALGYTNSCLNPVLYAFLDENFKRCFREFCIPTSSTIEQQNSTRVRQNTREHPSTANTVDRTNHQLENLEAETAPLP
Outline: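 Wistar male rat (250–300 g) brain membrane homogenate, 0.2–0.4 mg protein/tube, with 0.5 nM [3H]DAMGO and competitor 10^-11–10^-5 M in 50 mM Tris-HCl pH 7.4, 1 h at 25 °C. Stopped by GF/C filtration, ice-cold Tris washes, scintillation counted. Nonspecific binding with 10 μM naloxone; duplicate runs, one/two-site competition fit for Ki.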

[2] = biological target: Delta-type opioid receptor (Rattus norvegicus, UniProt P33533); experiment: Displacement of [3H]Ile-deltorphin-2 from rat brain delta-type opioid receptor by liquid scintillation counting
Sequence of Delta-type opioid receptor (Rattus norvegicus, UniProt P33533) (P33533 whole entry): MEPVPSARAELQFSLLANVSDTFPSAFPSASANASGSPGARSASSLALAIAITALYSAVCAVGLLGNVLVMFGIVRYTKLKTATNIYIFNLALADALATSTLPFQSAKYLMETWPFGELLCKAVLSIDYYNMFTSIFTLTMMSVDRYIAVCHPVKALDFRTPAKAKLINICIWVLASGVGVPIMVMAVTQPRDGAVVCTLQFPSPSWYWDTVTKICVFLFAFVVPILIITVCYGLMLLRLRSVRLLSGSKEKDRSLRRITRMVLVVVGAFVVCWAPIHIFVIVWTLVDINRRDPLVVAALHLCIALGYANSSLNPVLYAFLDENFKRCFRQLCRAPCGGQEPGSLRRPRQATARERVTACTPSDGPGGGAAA
Outline: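 Wistar male rat (250–300 g) brain membranes, 0.2–0.4 mg protein/tube, 2 nM [3H]Ile5,6-deltorphin-2 plus 0.25 mg BSA/tube, competitor 10^-11–10^-5 M, 50 mM Tris-HCl pH 7.4, 45 min at 35 °C. GF/B filtration, ice-cold Tris washes, scintillation counting. Nonspecific binding with 10 μM naloxone; duplicates, one/two-site competition fit for Ki.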

Rattus norvegicus = species: Rattus norvegicus; experiment: Selectivity ratio of Ki of rat brain delta-type opioid receptor to Ki of rat brain Mu-type opioid receptor
Mu-type opioid receptor [3] = biological target: T1, Mu-type opioid receptor; experiment: Agonist activity at rat brain mu-opioid receptor assessed as [35S]GTPgammaS binding by liquid scintillation counting; type: functional
Outline: (§1)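 Rat brain membranes (15 μg protein/tube) with 0.05 nM [35S]GTPγS and opioids 10^-10–10^-5 M, plus 30 μM GDP, 100 mM NaCl, 3 mM MgCl2, 1 mM EGTA in 50 mM Tris-HCl pH 7.4, 60 min at 30 °C. Started by protein, stopped with ice-cold buffer and GF/B filtration, scintillation counted. Nonspecific binding with 10 μM unlabeled GTPγS; stimulation as % of specific binding over basal (no opioid).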

[4] = biological target: Mu-type opioid receptor (Rattus norvegicus) (UniProt P33535); experiment: Agonist activity at rat brain Mu-type opioid receptor assessed as [35S]GTPgammaS binding by liquid scintillation counting relative to control; type: functional; outline: as §1
Sequence of Mu-type opioid receptor (Rattus norvegicus) (P33535 whole entry): as the sequence (P33535 whole entry) above

Mu-type opioid receptor [5] = biological target: Mu-type opioid receptor (Homo sapiens, UniProt P35372); experiment: Agonist activity at Mu-type opioid receptor; type: functional
Sequence of Mu-type opioid receptor (Homo sapiens, UniProt P35372) (P35372 whole entry): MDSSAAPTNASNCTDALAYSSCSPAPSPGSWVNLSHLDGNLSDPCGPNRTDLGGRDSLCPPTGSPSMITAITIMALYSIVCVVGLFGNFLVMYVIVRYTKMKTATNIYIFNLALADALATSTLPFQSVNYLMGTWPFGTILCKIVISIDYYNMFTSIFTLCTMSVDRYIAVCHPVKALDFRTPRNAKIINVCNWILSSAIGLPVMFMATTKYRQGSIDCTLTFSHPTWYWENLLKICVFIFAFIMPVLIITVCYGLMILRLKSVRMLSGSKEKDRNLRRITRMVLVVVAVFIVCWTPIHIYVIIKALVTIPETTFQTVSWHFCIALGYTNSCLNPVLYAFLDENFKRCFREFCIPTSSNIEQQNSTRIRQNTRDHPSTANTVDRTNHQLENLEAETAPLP

Mu-type opioid receptor [6] = biological target: Mu-type opioid receptor (Cavia porcellus, UniProt P97266); experiment: Agonist activity at guinea pig ileum Mu-type opioid receptor; type: functional, tissue-based
Sequence of Mu-type opioid receptor (Cavia porcellus, UniProt P97266) (P97266 whole entry): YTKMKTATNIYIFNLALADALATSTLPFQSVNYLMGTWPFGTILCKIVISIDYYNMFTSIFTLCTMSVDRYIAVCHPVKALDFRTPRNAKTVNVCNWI

[7] = biological target: Delta-type opioid receptor (Homo sapiens, UniProt P41143); experiment: Agonist activity at delta-type opioid receptor; type: functional
Sequence of Delta-type opioid receptor (Homo sapiens, UniProt P41143) (P41143 whole entry): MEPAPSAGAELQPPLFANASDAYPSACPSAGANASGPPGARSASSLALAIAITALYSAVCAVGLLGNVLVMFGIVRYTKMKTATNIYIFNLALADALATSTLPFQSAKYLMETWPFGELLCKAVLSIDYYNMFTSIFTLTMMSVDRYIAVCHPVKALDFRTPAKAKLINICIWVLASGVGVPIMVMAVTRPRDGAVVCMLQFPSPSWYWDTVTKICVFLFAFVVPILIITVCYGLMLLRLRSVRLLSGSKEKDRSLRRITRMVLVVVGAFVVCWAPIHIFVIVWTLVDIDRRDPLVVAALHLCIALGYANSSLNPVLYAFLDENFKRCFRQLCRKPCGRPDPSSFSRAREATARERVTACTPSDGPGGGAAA

Compound	Ki (Mu-type opioid receptor [1])	Ki [2]	Ratio Ki (Rattus norvegicus)	EC50 (Mu-type opioid receptor [3])	Emax [4]	IC50 (Mu-type opioid receptor [5])	IC50 (Mu-type opioid receptor [6])	IC50 [7]
Cc1cc(O)cc(C)c1C[C@H](N)C(=O)N[C@H](C)C(=O)N[C@@]1(C)Cc2ccccc2CN(CC(N)=O)C1=O	4.6 nM	859 nM	187	941 nM	159%	–	–	–
Cc1cc(O)cc(C)c1C[C@H](N)C(=O)N[C@H](C)C(=O)N[C@H]1C(=O)N(CC(N)=O)Cc2ccccc2[C@@H]1C	0.025 nM	24 nM	960	9.3 nM	149%	–	–	–
C[C@H](C(=O)NC1Cc2ccccc2CN(CC(N)=O)C1=O)N1Cc2cc(O)ccc2CC(N)C1=O (some centres undefined)	–	–	–	–	–	20.8 nM	3.64 nM	–
Cc1cc(O)cc(C)c1C[C@H](N)C(=O)N[C@H](C)C(=O)N[C@@H]1C(=O)N(CC(N)=O)Cc2ccccc2[C@H]1C	14 nM	720 nM	51	685 nM	130%	–	–	–
Cc1cc(O)cc(C)c1C[C@H](N)C(=O)N[C@H](C)C(=O)N[C@H]1C(=O)N(CC(N)=O)Cc2ccccc2[C@H]1C	0.4 nM	490 nM	1220	184 nM	167%	–	–	–
Cc1cc(O)cc(C)c1C[C@H](N)C(=O)N[C@H](C)C(=O)N[C@@H]1C(=O)N(CC(N)=O)Cc2ccccc2[C@@H]1C	0.025 nM	1.7 nM	68	36 nM	191%	–	–	–
C[C@@H](NC(=O)[C@@H](N)Cc1ccc(O)cc1)C(=O)NC1Cc2ccccc2CN(CC(=O)N[C@@H](Cc2ccc(O)cc2)C(=O)N2CCC[C@H]2C(=O)N[C@@H](CO)C(N)=O)C1=O (some centres undefined)	–	–	–	–	–	11 nM	–	17.4 nM
Cc1cc(O)cc(C)c1C[C@H](N)C(=O)N[C@H](C)C(=O)N[C@@H]1Cc2ccccc2CN(CC(N)=O)C1=O	0.33 nM	337 nM	1020	64.2 nM	178%	–	–	–
Cc1cc(O)cc(C)c1C[C@H](N)C(=O)N[C@H](C)C(=O)N[C@]1(C)Cc2ccccc2CN(CC(N)=O)C1=O	0.3 nM	63 nM	210	288 nM	154%	–	–	–
Cc1cc(O)cc(C)c1C[C@H](N)C(=O)N[C@H](C)C(=O)N[C@H]1Cc2ccccc2CN(CC(N)=O)C1=O	0.047 nM	2.4 nM	51	18 nM	161%	–	–	–
